According to PMC13645671 (Nature, 2026):

Legend:
[1] = system: LPS-primed human THP-1 monocytic cells; experiment: Nigericin-induced pyroptosis, LDH release; assay type: cell-based; conditions: LPS-primed THP-1 cells, 25 µM compound
Procedure, shortened: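 THP-1 cells in Opti-MEM with 0.1% FBS were primed for 4 h with 1 µg/ml ultrapure LPS (E. coli O111:B4). They were then stimulated for 2 h with 5 µM nigericin, with or without 25 µM test compound. LDH release was measured by CytoTox 96 and given as a percentage of maximal release by 0.1% Triton X-100.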

[2] = system: THP-1 cells expressing FKBP–caspase-4; experiment: B/B-induced FKBP–caspase-4 pyroptosis, LDH release; assay type: cell-based, human; conditions: FKBP–caspase-4 THP-1 cells, 50 nM B/B, 10 µM compound
Procedure, shortened: (§1)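 Unprimed THP-1 cells stably expressing FKBP–caspase-4 or FKBP–caspase-11 were seeded in Opti-MEM with 0.1% FBS. Cells were dimerised with 50 nM B/B, with or without 10 µM test compound, for the indicated times. LDH in the medium was measured by CytoTox 96 and expressed as a percentage of maximal release by 0.1% Triton X-100.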

[3] = system: THP-1 cells expressing FKBP–caspase-11; experiment: B/B-induced FKBP–caspase-11 pyroptosis, LDH release; assay type: cell-based, human; conditions: FKBP–caspase-11 THP-1 cells, 50 nM B/B, 10 µM compound
Procedure, shortened: as §1

| SMILES | nigericin-induced cell lysis (LDH release), in words [1] | cell death induced by caspase-4, in words [2] | cell death induced by caspase-11, in words [3] |
| --- | --- | --- | --- |
| C[C@H](NC(=O)C(=O)Nc1ccccc1C(C)(C)C)C(=O)N[C@@H](CC(=O)O)C(=O)COc1c(F)c(F)cc(F)c1F [Emricasan, N-[2-(1,1-dimethylethyl)phenyl]-2-oxoglycyl-N-[(1S)-1-(carboxymethyl)-2-oxo-3-(2,3,5,6-tetrafluorophenoxy)propyl]-L-alaninamide] | inhibited | inhibited | inhibited |
| CC(C)(O)c1coc(S(=O)(=O)NC(=O)Nc2c3c(cc4c2CCC4)CCC3)c1 [MCC950] | inhibited | – | – |
